Calls of active or inactive are those of the source. No cut-off for these calls is given here.
Legend:
HL-60 [1] = experiment: Cytotoxicity against human HL60 cells at 20 uM after 72 hrs by MTT assay; assay type: functional, cell-based
HL-60 [2] = experiment: Cytotoxicity against human HL60 cells after 72 hrs by MTT assay; assay type: functional, cell-based; details: HL-60, 72 h
Method in brief: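 HL-60 cells (JCRB 0085) grown in RPMI 1640 with heat-inactivated 10% FBS, L-glutamine, penicillin and streptomycin. Seeded at 4 × 10^4 cells/mL, preincubated 24 h at 37 °C in 5% CO2. Samples added in EtOH-H2O (1:1) to final 0.1-50 µg/mL, with vehicle controls, then incubated 72 h. MTT added for 4 h, formazan dissolved in DMSO, A550 read. Done in triplicate; IC50 is the 50% drop in viable cells.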

[3] = Cytotoxicity against human BSY1 cells; assay type: functional; details: BSY-1, read-out: LC50 (the source's name)
U-251 = experiment: Cytotoxicity against human U251 cells; assay type: functional; details: read-out: LC50 (the source's name)
SF-295 = experiment: Cytotoxicity against human SF295 cells; assay type: functional; details: read-out: LC50 (the source's name)
PC-3 = experiment: Cytotoxicity against human PC3 cells; assay type: functional; details: read-out: LC50 (the source's name)
NCI-H460 = experiment: Cytotoxicity against human NCI-H460 cells; assay type: functional; details: read-out: LC50 (the source's name)
OVCAR-3 = experiment: Cytotoxicity against human OVCAR-3 cells; assay type: functional; details: read-out: LC50 (the source's name)
OVCAR-8 = experiment: Cytotoxicity against human OVCAR8 cells; assay type: functional; details: read-out: LC50 (the source's name)
MKN-28 = experiment: Cytotoxicity against human MKN28 cells; assay type: functional; details: read-out: LC50 (the source's name)

SMILES	Activity (HL-60 [1])	IC50 (HL-60 [2]) [µM]	CC50 [3] [µM]	CC50 (U-251) [µM]	CC50 (SF-295) [µM]	CC50 (PC-3) [µM]	CC50 (NCI-H460) [µM]	CC50 (OVCAR-3) [µM]	CC50 (OVCAR-8) [µM]	CC50 (MKN-28) [µM]
C[C@@H]1O[C@@H](OC[C@H]2O[C@@H](O[C@H]3[C@H](O)[C@@H](O)[C@H](O[C@@H]4CO[C@@H](O[C@@H]5[C@@H](O)[C@H](C)O[C@@H](O[C@H]6[C@H](O[C@H]7CC[C@]8(C)[C@H]9CC=C%10[C@@H]%11CC(C)(C)CC[C@]%11(C(=O)O[C@@H]%11O[C@H](CO[C@@H]%12O[C@H](CO)[C@@H](O[C@@H]%13O[C@@H](C)[C@H](O)[C@@H](O)[C@H]%13O)[C@H](O)[C@H]%12O)[C@@H](O)[C@H](O)[C@H]%11O)CC[C@@]%10(C)[C@]9(C)CC[C@H]8C7(C)C)OC[C@H](O)[C@@H]6O)[C@@H]5O)[C@H](O)[C@@H]4O)O[C@@H]3CO)[C@H](O)[C@@H](O)[C@@H]2O)[C@H](O)[C@H](O)[C@H]1O	inactive									
C[C@@H]1O[C@@H](O[C@H]2[C@H](O[C@H]3CC[C@]4(C)[C@H]5CC=C6[C@@H]7CC(C)(C)CC[C@]7(C(=O)O)CC[C@@]6(C)[C@]5(C)CC[C@H]4C3(C)C)OC[C@H](O)[C@@H]2O)[C@H](O)[C@H](O[C@@H]2OC[C@@H](O)[C@@H](O)[C@H]2O)[C@H]1O		2.3								
C[C@@H]1O[C@@H](OC[C@H]2O[C@@H](O[C@H]3[C@H](O)[C@@H](O)[C@H](O[C@@H]4CO[C@@H](O[C@@H]5[C@@H](O)[C@H](C)O[C@@H](O[C@H]6[C@H](O[C@H]7CC[C@]8(C)[C@H]9CC=C%10[C@@H]%11CC(C)(C)CC[C@]%11(C(=O)O)CC[C@@]%10(C)[C@]9(C)CC[C@H]8C7(C)C)OC[C@H](O)[C@@H]6O)[C@@H]5O)[C@H](O)[C@@H]4O)O[C@@H]3CO)[C@H](O)[C@@H](O)[C@@H]2O)[C@H](O)[C@H](O)[C@H]1O		2.8	5.9	6.3	6	6	40	47	71	30

Reference: ChEMBL document CHEMBL1148894, “Triterpene saponins from the roots of Clematis chinensis” (J Nat Prod, 2004)
